Source: ChEMBL document CHEMBL3739352, “Anticonvulsant activity, crystal structures, and preliminary safety evaluation of N-trans-cinnamoyl derivatives of selected (un)modified aminoalkanols” (Eur J Med Chem, 2016)
Calls of active or inactive are those of the source. The rule behind the calls is not given here.

How the values were obtained:
Rattus norvegicus [1] = experiment: Neurotoxicity in Sprague-Dawley rat at 30 mg/kg, po after 1 hr; format: toxicity, organism-based; details: in vivo
Method in brief: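 Sprague-Dawley rats were given 30 mg/kg orally in 0.5% methylcellulose. Neurotoxicity was checked at 0.25, 0.5, 1.0, 2.0 and 4 h after dosing. Results are given as number of rats showing neurotoxicity/number tested.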

Rattus norvegicus [2] = experiment: Anticonvulsant activity in Sprague-Dawley rat assessed as protection against maximal electroshock-induced seizures at 30 mg/kg, po after 4 hrs; format: functional, organism-based
Method in brief: (§1)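 Sprague-Dawley rats were given 30 mg/kg p.o. in 0.5% methylcellulose. Maximal electroshock was applied at 0.25, 0.5, 1.0, 2.0 and 4 h after dosing. Results are reported as number of rats protected / number tested.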

Rattus norvegicus [3] = experiment: Anticonvulsant activity in Sprague-Dawley rat assessed as protection against maximal electroshock-induced seizures at 30 mg/kg, po after 2 hrs; format: functional, organism-based; method in brief: as §1
Rattus norvegicus [4] = experiment: Anticonvulsant activity in Sprague-Dawley rat assessed as protection against maximal electroshock-induced seizures at 30 mg/kg, po after 1 hr; format: functional, organism-based; method in brief: as §1
Rattus norvegicus [5] = experiment: Anticonvulsant activity in Sprague-Dawley rat assessed as protection against maximal electroshock-induced seizures at 30 mg/kg, po after 0.5 hrs; format: functional, organism-based; method in brief: as §1
Rattus norvegicus [6] = experiment: Anticonvulsant activity in Sprague-Dawley rat assessed as protection against maximal electroshock-induced seizures at 30 mg/kg, po after 0.25 hrs; format: functional, organism-based; method in brief: as §1
Mus musculus [7] = experiment: Anticonvulsant activity in albino Carworth Farms No.1 mouse assessed as protection against 6-Hz electroshock-induced seizures at 100 mg/kg, ip after 0.25 hrs; format: functional, organism-based
Method in brief: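 Carworth Farms No.1 albino mice were dosed i.p. at 100 mg/kg (0.5% methylcellulose solution or suspension). 6-Hz seizures were induced at 32 mA at 0.25, 0.5, 1.0, 2.0 and 4 h after injection. Results are given as animals protected / animals tested.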

Mus musculus [8] = experiment: Neurotoxicity in albino Carworth Farms No.1 mouse at 100 mg/kg, ip after 0.5 hrs by rotarod test; format: toxicity, organism-based; details: in vivo
Method in brief: (§2)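 Mice (albino Carworth Farms No.1) were dosed i.p. at 30, 100 or 300 mg/kg in 0.5% methylcellulose. They were tested 0.5 and 4 h later on a 1-inch knurled rod rotating at 6 rpm. Neurotoxicity was scored if a mouse could not stay on the rod for at least 1 min in each of three trials. Results are given as animals toxic/animals tested, with deaths noted.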

Mus musculus [9] = experiment: Anticonvulsant activity in albino Carworth Farms No.1 mouse assessed as protection against subcutaneous dosed pentetrazol-induced seizures at 300 mg/kg, ip after 4 hrs; format: functional, organism-based
Method in brief: (§3)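 Mouse i.p. screen in Carworth Farms No.1 albino mice at 30, 100 or 300 mg/kg in 0.5% methylcellulose. Testing was at 0.5 and 4 h after injection, by maximal electroshock or by subcutaneous pentetrazol challenge. Scoring was number protected / number used.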

Mus musculus [10] = experiment: Anticonvulsant activity in albino Carworth Farms No.1 mouse assessed as protection against maximal electroshock-induced seizures at 30 mg/kg, ip after 4 hrs; format: functional, organism-based; method in brief: as §3
Salmonella typhimurium [11] = experiment: Mutagenicity in Salmonella typhimurium TA98 assessed as number of revertants at 1000 ug/plate by Ames test (reference value: 23 +/- 3); format: toxicity, organism-based; details: salmonella enterica subsp. enterica serovar typhimurium
[12] = Hepatotoxicity against human HepG2 cells assessed as cell viability at 100 uM after 24 hrs by MTT assay relative to control
Salmonella typhimurium [13] = experiment: Mutagenicity in Salmonella typhimurium TA100 assessed as mutagenic index at 20 ug/plate by Ames test; format: toxicity, organism-based; details: salmonella enterica subsp. enterica serovar typhimurium
Method in brief: (§4)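 Ames preincubation test. Strain culture was grown 12 h at 37 °C in nutrient broth, then mixed with compound in DMSO (final 4, 20, 100, 500, 1000 per plate) and buffer in top agar with trace histidine. This was plated on glucose minimal agar for 48 h at 37 °C. Mutagenic index = revertants with compound / DMSO control revertants, from three independent repeats.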

Salmonella typhimurium [14] = experiment: Mutagenicity in Salmonella typhimurium TA100 assessed as mutagenic index at 100 ug/plate by Ames test; format: toxicity, organism-based; details: salmonella enterica subsp. enterica serovar typhimurium; method in brief: as §4
Salmonella typhimurium [15] = experiment: Mutagenicity in Salmonella typhimurium TA100 assessed as assessed as mutagenic index at 1000 ug/plate by Ames test; format: toxicity, organism-based; details: salmonella enterica subsp. enterica serovar typhimurium; method in brief: as §4
Salmonella typhimurium [16] = experiment: Mutagenicity in Salmonella typhimurium TA1535 assessed as assessed as mutagenic index at 4 ug/plate by Ames test; format: toxicity, organism-based; details: salmonella enterica subsp. enterica serovar typhimurium; method in brief: as §4
Salmonella typhimurium [17] = experiment: Mutagenicity in Salmonella typhimurium TA1535 assessed as assessed as mutagenic index at 500 ug/plate by Ames test; format: toxicity, organism-based; details: salmonella enterica subsp. enterica serovar typhimurium
Salmonella typhimurium [18] = experiment: Mutagenicity in Salmonella typhimurium TA98 assessed as mutagenic index at 4 ug/plate by Ames test; format: toxicity, organism-based; details: salmonella enterica subsp. enterica serovar typhimurium
Salmonella typhimurium [19] = experiment: Mutagenicity in Salmonella typhimurium TA98 assessed as mutagenic index at 20 ug/plate by Ames test; format: toxicity, organism-based; details: salmonella enterica subsp. enterica serovar typhimurium
Salmonella typhimurium [20] = experiment: Mutagenicity in Salmonella typhimurium TA98 assessed as mutagenic index at 100 ug/plate by Ames test; format: toxicity, organism-based; details: salmonella enterica subsp. enterica serovar typhimurium
Mus musculus [21] = experiment: Neurotoxicity in albino Carworth Farms No.1 mouse at 100 mg/kg, ip after 4 hrs by rotarod test; format: toxicity, organism-based; details: in vivo; method in brief: as §2
[22] = Lipophilicity of the compound using 85% methanol in water at 1 mg/ml by RT-TLC analysis; format: physicochemical; details: buffer
Method in brief: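 Reversed-phase TLC with a methanol–water mobile phase at the stated methanol content (v/v). Compounds were spotted from 1 mg/mL methanol solutions after 1 h chamber saturation and located under UV light. Rf was measured and RM = log(1/Rf − 1) calculated.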

[23] = Lipophilicity of the compound at 1 mg/ml by RT-TLC analysis relative to 0% methanol; format: physicochemical; details: methanol/water
Method in brief: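 Reversed-phase TLC used methanol–water mobile phases of 95–65% methanol. Compounds were applied from 1 mg/mL methanol solutions after 1 h chamber saturation, with UV detection. RM = log(1/Rf − 1) was calculated at each methanol level and extrapolated linearly (RM = RM0 + bC) to 0% methanol to give RM0.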

Salmonella typhimurium [24] = experiment: Mutagenicity in Salmonella typhimurium TA98 assessed as number of revertants at 100 ug/plate by Ames test (reference value: 23 +/- 3); format: toxicity, organism-based; details: salmonella enterica subsp. enterica serovar typhimurium
Salmonella typhimurium [25] = experiment: Mutagenicity in Salmonella typhimurium TA98 assessed as number of revertants at 20 ug/plate by Ames test (reference value: 23 +/- 3); format: toxicity, organism-based; details: salmonella enterica subsp. enterica serovar typhimurium
Salmonella typhimurium [26] = experiment: Mutagenicity in Salmonella typhimurium TA100 assessed as number of revertants at 100 ug/plate by Ames test (reference value: 77 +/-4); format: toxicity, organism-based; details: salmonella enterica subsp. enterica serovar typhimurium
Method in brief: (§5)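 Salmonella TA100 preincubation Ames assay: overnight-type 12 h broth culture at 37 °C, compound in DMSO at final 4–1000 per plate, top agar with trace histidine, glucose minimal agar, 48 h at 37 °C. Revertant colonies per plate were counted, with a DMSO negative control and a sodium azide positive control. Three independent repetitions were run.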

Salmonella typhimurium [27] = experiment: Mutagenicity in Salmonella typhimurium TA100 assessed as number of revertants at 20 ug/plate by Ames test (reference value: 77 +/-4); format: toxicity, organism-based; details: salmonella enterica subsp. enterica serovar typhimurium; method in brief: as §5
[28] = Neurotoxicity in ip dosed albino Carworth Farms No.1 mouse after 0.25 hrs by rotarod test; format: toxicity, organism-based; details: in vivo
in vitro [29] = details: human, HepG2 cells
in vitro [30] = details: human, HepG2 cells; remark: listed apart in the source

CC(O)CNC(=O)/C=C/c1ccccc1 (racemic)
Activity (Rattus norvegicus [1]): Non-toxic
Activity (Rattus norvegicus [2]): inactive
Activity (Rattus norvegicus [3]): inactive
Activity (Rattus norvegicus [4]): inactive
Activity (Rattus norvegicus [5]): inactive
Activity (Rattus norvegicus [6]): inactive
Activity (Mus musculus [7]): Active
Activity (Mus musculus [8]): Non-toxic
Activity (Mus musculus [9]): inactive
Activity (Mus musculus [10]): inactive
Activity (Salmonella typhimurium [11]): 24
viability at 24 h, 100 µM [12]: 91.9%
Activity_index (Salmonella typhimurium [13]): 0.9
Activity_index (Salmonella typhimurium [14]): 0.9
Activity_index (Salmonella typhimurium [15]): 1
Activity_index (Salmonella typhimurium [16]): 1.2
Activity_index (Salmonella typhimurium [17]): 1.4
Activity_index (Salmonella typhimurium [18]): 1.1
Activity_index (Salmonella typhimurium [19]): 1
Activity_index (Salmonella typhimurium [20]): 0.9
Activity (Mus musculus [21]): Non-toxic
Rm [22]: -0.33
Rm [23]: 1.512
Activity (Salmonella typhimurium [24]): 21
Activity (Salmonella typhimurium [25]): 22
Activity (Salmonella typhimurium [26]): 67
Activity (Salmonella typhimurium [27]): 70
TD50 at 0.25 h [28]: 136 mg/kg
viability at 24 h, 10 µM (in vitro [29]): 99%
viability at 24 h, 100 µM (in vitro [30]): 85%

CC(C)C(CO)NC(=O)/C=C/c1ccccc1 (racemic)
Activity (Rattus norvegicus [1]): Non-toxic
Activity (Rattus norvegicus [2]): inactive
Activity (Rattus norvegicus [3]): inactive
Activity (Rattus norvegicus [4]): inactive
Activity (Rattus norvegicus [5]): inactive
Activity (Rattus norvegicus [6]): inactive
Activity (Mus musculus [7]): Active
Activity (Mus musculus [8]): Non-toxic
Activity (Mus musculus [9]): inactive
Activity (Mus musculus [10]): inactive
Activity (Salmonella typhimurium [11]): 15
viability at 24 h, 100 µM [12]: 82.2%
Activity_index (Salmonella typhimurium [13]): 1
Activity_index (Salmonella typhimurium [14]): 1
Activity_index (Salmonella typhimurium [15]): 1
Activity_index (Salmonella typhimurium [16]): 0.5
Activity_index (Salmonella typhimurium [17]): 0.7
Activity_index (Salmonella typhimurium [18]): 0.9
Activity_index (Salmonella typhimurium [19]): 0.8
Activity_index (Salmonella typhimurium [20]): 0.8
Activity (Mus musculus [21]): Non-toxic
Rm [22]: -0.16
Rm [23]: 2.219
Activity (Salmonella typhimurium [24]): 19
Activity (Salmonella typhimurium [25]): 19
Activity (Salmonella typhimurium [26]): 80
Activity (Salmonella typhimurium [27]): 75
TD50 at 0.25 h [28]: 190 mg/kg
viability at 24 h, 10 µM (in vitro [29]): 98%
viability at 24 h, 100 µM (in vitro [30]): 90%
